Assays:
Assay type in all cases: functional
Candida tropicalis [1] = assay: Antifungal activity against Candida tropicalis ATCC 750 by broth microdilution assay
Method in brief: (§1)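 CLSI M27-A3 broth microdilution. Compounds diluted to 1 mg/ml in 1% DMSO. Fluconazole (1 mg/ml) served as positive control, 1% DMSO as vehicle control, with media and culture controls. Triplicate at each concentration, repeated thrice. Inocula came from YPDA stocks subcultured in broth for 48 h at 37 °C.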

Candida tropicalis [2] = assay: Antifungal activity against clinical isolates of Candida tropicalis 2029 by broth microdilution assay; method in brief: as §1
Candida tropicalis [3] = assay: Antifungal activity against clinical isolates of Candida tropicalis 2356 by broth microdilution assay; method in brief: as §1
Candida albicans [4] = assay: Antifungal activity against clinical isolates of Candida albicans 2779 by broth microdilution assay; method in brief: as §1
Candida albicans [5] = assay: Antifungal activity against clinical isolates of Candida albicans 2323 by broth microdilution assay; method in brief: as §1
Candida albicans [6] = assay: Antifungal activity against Candida albicans ATCC 10261 by broth microdilution assay; method in brief: as §1
Candida albicans [7] = assay: Antifungal activity against clinical isolates of Candida albicans 2367 by broth microdilution assay; method in brief: as §1

Measured: MIC

CCc1ccnc(-c2nccn2Cc2nnc(-c3ccc(Cl)cc3)o2)c1
> 1000 µg/mL: all assays above

CCc1ccnc(-c2nccn2Cc2nnc(-c3ccc(Cl)cc3Cl)o2)c1
> 1000 µg/mL: all assays above

CCc1ccnc(-c2nccn2Cc2nnc(COc3ccc(Cl)cc3)o2)c1
> 1000 µg/mL: all assays above

CCc1ccnc(-c2nccn2Cc2nnc(Cc3ccc(C(C)C)cc3)o2)c1
> 1000 µg/mL: all assays above
